Data as given in ChEMBL document CHEMBL3739352, “Anticonvulsant activity, crystal structures, and preliminary safety evaluation of N-trans-cinnamoyl derivatives of selected (un)modified aminoalkanols” (Eur J Med Chem, 2016).
Activity calls are given as the source filed them. No cut-off for these calls is given here.

Tests used:
Mus musculus [1] = assay: Anticonvulsant activity in albino Carworth Farms No.1 mouse assessed as protection against subcutaneous dosed pentetrazol-induced seizures at 300 mg/kg, ip after 0.5 hrs; assay type: functional, organism-based
How it was run: (§1)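 Mouse i.p. screen in Carworth Farms No.1 albino mice at 30, 100 or 300 mg/kg in 0.5% methylcellulose. Testing was at 0.5 and 4 h after injection, by maximal electroshock or by subcutaneous pentetrazol challenge. Scoring was number protected / number used.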

Salmonella typhimurium [2] = assay: Mutagenicity in Salmonella typhimurium TA98 assessed as mutagenic index at 100 ug/plate by Ames test; assay type: toxicity, organism-based; conditions: salmonella enterica subsp. enterica serovar typhimurium
Salmonella typhimurium [3] = assay: Mutagenicity in Salmonella typhimurium TA1535 assessed as assessed as mutagenic index at 4 ug/plate by Ames test; assay type: toxicity, organism-based; conditions: salmonella enterica subsp. enterica serovar typhimurium
How it was run: (§2)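 Ames preincubation test. Strain culture was grown 12 h at 37 °C in nutrient broth, then mixed with compound in DMSO (final 4, 20, 100, 500, 1000 per plate) and buffer in top agar with trace histidine. This was plated on glucose minimal agar for 48 h at 37 °C. Mutagenic index = revertants with compound / DMSO control revertants, from three independent repeats.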

Salmonella typhimurium [4] = assay: Mutagenicity in Salmonella typhimurium TA100 assessed as mutagenic index at 20 ug/plate by Ames test; assay type: toxicity, organism-based; conditions: salmonella enterica subsp. enterica serovar typhimurium; how it was run: as §2
Salmonella typhimurium [5] = assay: Mutagenicity in Salmonella typhimurium TA1535 assessed as number of revertants at 1000 ug/plate by Ames test (reference value: 10 +/- 3); assay type: toxicity, organism-based; conditions: salmonella enterica subsp. enterica serovar typhimurium
Mus musculus [6] = assay: Neurotoxicity in albino Carworth Farms No.1 mouse at 30 mg/kg, ip after 0.5 hrs by rotarod test; assay type: toxicity, organism-based; conditions: in vivo
How it was run: (§3)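 Mice (albino Carworth Farms No.1) were dosed i.p. at 30, 100 or 300 mg/kg in 0.5% methylcellulose. They were tested 0.5 and 4 h later on a 1-inch knurled rod rotating at 6 rpm. Neurotoxicity was scored if a mouse could not stay on the rod for at least 1 min in each of three trials. Results are given as animals toxic/animals tested, with deaths noted.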

Mus musculus [7] = assay: Neurotoxicity in albino Carworth Farms No.1 mouse at 100 mg/kg, ip after 4 hrs by rotarod test; assay type: toxicity, organism-based; conditions: in vivo; how it was run: as §3
[8] = Lipophilicity of the compound at 1 mg/ml by RT-TLC analysis relative to 0% methanol; assay type: physicochemical; conditions: methanol/water
How it was run: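 Reversed-phase TLC used methanol–water mobile phases of 95–65% methanol. Compounds were applied from 1 mg/mL methanol solutions after 1 h chamber saturation, with UV detection. RM = log(1/Rf − 1) was calculated at each methanol level and extrapolated linearly (RM = RM0 + bC) to 0% methanol to give RM0.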

Salmonella typhimurium [9] = assay: Mutagenicity in Salmonella typhimurium TA98 assessed as mutagenic index at 20 ug/plate by Ames test; assay type: toxicity, organism-based; conditions: salmonella enterica subsp. enterica serovar typhimurium
Mus musculus [10] = assay: Neurotoxicity in albino Carworth Farms No.1 mouse at 300 mg/kg, ip after 4 hrs by rotarod test; assay type: toxicity, organism-based; conditions: in vivo; how it was run: as §3
Salmonella typhimurium [11] = assay: Mutagenicity in Salmonella typhimurium TA100 assessed as assessed as mutagenic index at 1000 ug/plate by Ames test; assay type: toxicity, organism-based; conditions: salmonella enterica subsp. enterica serovar typhimurium; how it was run: as §2
Salmonella typhimurium [12] = assay: Mutagenicity in Salmonella typhimurium TA98 assessed as number of revertants at 20 ug/plate by Ames test (reference value: 23 +/- 3); assay type: toxicity, organism-based; conditions: salmonella enterica subsp. enterica serovar typhimurium
Salmonella typhimurium [13] = assay: Mutagenicity in Salmonella typhimurium TA100 assessed as mutagenic index at 500 ug/plate by Ames test; assay type: toxicity, organism-based; conditions: salmonella enterica subsp. enterica serovar typhimurium; how it was run: as §2
Salmonella typhimurium [14] = assay: Mutagenicity in Salmonella typhimurium TA1535 assessed assessed as mutagenic index at 100 ug/plate by Ames test; assay type: toxicity, organism-based; conditions: salmonella enterica subsp. enterica serovar typhimurium
Salmonella typhimurium [15] = assay: Mutagenicity in Salmonella typhimurium TA100 assessed as number of revertants at 1000 ug/plate by Ames test (reference value: 77 +/-4); assay type: toxicity, organism-based; conditions: salmonella enterica subsp. enterica serovar typhimurium
How it was run: (§4)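 Salmonella TA100 preincubation Ames assay: overnight-type 12 h broth culture at 37 °C, compound in DMSO at final 4–1000 per plate, top agar with trace histidine, glucose minimal agar, 48 h at 37 °C. Revertant colonies per plate were counted, with a DMSO negative control and a sodium azide positive control. Three independent repetitions were run.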

[16] = Lipophilicity of the compound using 65% methanol in water at 1 mg/ml by RT-TLC analysis; assay type: physicochemical; conditions: buffer
How it was run: (§5)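 Reversed-phase TLC with a methanol–water mobile phase at the stated methanol content (v/v). Compounds were spotted from 1 mg/mL methanol solutions after 1 h chamber saturation and located under UV light. Rf was measured and RM = log(1/Rf − 1) calculated.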

Mus musculus [17] = assay: Anticonvulsant activity in albino Carworth Farms No.1 mouse assessed as protection against subcutaneous dosed pentetrazol-induced seizures at 100 mg/kg, ip after 4 hrs; assay type: functional, organism-based; how it was run: as §1
[18] = Lipophilicity of the compound using 85% methanol in water at 1 mg/ml by RT-TLC analysis; assay type: physicochemical; conditions: buffer; how it was run: as §5
Salmonella typhimurium [19] = assay: Mutagenicity in Salmonella typhimurium TA100 assessed as number of revertants at 100 ug/plate by Ames test (reference value: 77 +/-4); assay type: toxicity, organism-based; conditions: salmonella enterica subsp. enterica serovar typhimurium; how it was run: as §4
Salmonella typhimurium [20] = assay: Mutagenicity in Salmonella typhimurium TA98 assessed as mutagenic index at 500 ug/plate by Ames test; assay type: toxicity, organism-based; conditions: salmonella enterica subsp. enterica serovar typhimurium
Mus musculus [21] = assay: Anticonvulsant activity in albino Carworth Farms No.1 mouse assessed as protection against subcutaneous dosed pentetrazol-induced seizures at 30 mg/kg, ip after 0.5 hrs; assay type: functional, organism-based; how it was run: as §1
Mus musculus [22] = assay: Anticonvulsant activity in albino Carworth Farms No.1 mouse assessed as protection against maximal electroshock-induced seizures at 300 mg/kg, ip after 0.5 hrs; assay type: functional, organism-based; how it was run: as §1
Salmonella typhimurium [23] = assay: Mutagenicity in Salmonella typhimurium TA1535 assessed as number of revertants at 500 ug/plate by Ames test (reference value: 10 +/- 3); assay type: toxicity, organism-based; conditions: salmonella enterica subsp. enterica serovar typhimurium
Salmonella typhimurium [24] = assay: Mutagenicity in Salmonella typhimurium TA1535 assessed as mutagenic index at 1000 ug/plate by Ames test; assay type: toxicity, organism-based; conditions: salmonella enterica subsp. enterica serovar typhimurium
Salmonella typhimurium [25] = assay: Mutagenicity in Salmonella typhimurium TA98 assessed as number of revertants at 4 ug/plate by Ames test (reference value: 23 +/- 3); assay type: toxicity, organism-based; conditions: salmonella enterica subsp. enterica serovar typhimurium
Salmonella typhimurium [26] = assay: Mutagenicity in Salmonella typhimurium TA1535 assessed as assessed as mutagenic index at 20 ug/plate by Ames test; assay type: toxicity, organism-based; conditions: salmonella enterica subsp. enterica serovar typhimurium; how it was run: as §2
Salmonella typhimurium [27] = assay: Mutagenicity in Salmonella typhimurium TA100 assessed as mutagenic index at 4 ug/plate by Ames test; assay type: toxicity, organism-based; conditions: salmonella enterica subsp. enterica serovar typhimurium; how it was run: as §2
Mus musculus [28] = assay: Anticonvulsant activity in albino Carworth Farms No.1 mouse assessed as protection against maximal electroshock-induced seizures at 30 mg/kg, ip after 0.5 hrs; assay type: functional, organism-based; how it was run: as §1
Salmonella typhimurium [29] = assay: Mutagenicity in Salmonella typhimurium TA100 assessed as number of revertants at 500 ug/plate by Ames test (reference value: 77 +/-4); assay type: toxicity, organism-based; conditions: salmonella enterica subsp. enterica serovar typhimurium; how it was run: as §4
[30] = Lipophilicity of the compound using 75% methanol in water at 1 mg/ml by RT-TLC analysis; assay type: physicochemical; conditions: buffer; how it was run: as §5
Mus musculus [31] = assay: Anticonvulsant activity in albino Carworth Farms No.1 mouse assessed as protection against maximal electroshock-induced seizures at 30 mg/kg, ip after 4 hrs; assay type: functional, organism-based; how it was run: as §1
Mus musculus [32] = assay: Anticonvulsant activity in albino Carworth Farms No.1 mouse assessed as protection against subcutaneous dosed pentetrazol-induced seizures at 100 mg/kg, ip after 0.5 hrs; assay type: functional, organism-based; how it was run: as §1
Mus musculus [33] = assay: Anticonvulsant activity in albino Carworth Farms No.1 mouse assessed as protection against maximal electroshock-induced seizures at 300 mg/kg, ip after 4 hrs; assay type: functional, organism-based; how it was run: as §1
Salmonella typhimurium [34] = assay: Mutagenicity in Salmonella typhimurium TA98 assessed as number of revertants at 1000 ug/plate by Ames test (reference value: 23 +/- 3); assay type: toxicity, organism-based; conditions: salmonella enterica subsp. enterica serovar typhimurium

Rm [8]	Rm [16]	Rm [18]	Structure (SMILES)	Activity (Mus musculus [1])	Activity_index (Salmonella typhimurium [2])	Activity_index (Salmonella typhimurium [3])	Activity_index (Salmonella typhimurium [4])	Activity (Salmonella typhimurium [5])	Activity (Mus musculus [6])	Activity (Mus musculus [7])	Activity_index (Salmonella typhimurium [9])	Activity (Mus musculus [10])	Activity_index (Salmonella typhimurium [11])	Activity (Salmonella typhimurium [12])	Activity_index (Salmonella typhimurium [13])	Activity_index (Salmonella typhimurium [14])	Activity (Salmonella typhimurium [15])	Activity (Mus musculus [17])	Activity (Salmonella typhimurium [19])	Activity_index (Salmonella typhimurium [20])	other results
1.937	0.19	-0.25	CCC(O)CNC(=O)/C=C/c1ccccc1 (racemic)	Active	0.9	0.9	0.8	6	Non-toxic	Non-toxic	0.9	Non-toxic	0.9	20	0.8	0.5	72	inactive	62	0.7	Activity (Mus musculus [21]): inactive; Activity (Mus musculus [22]): Active; Activity (Salmonella typhimurium [23]): 7; Activity_index (Salmonella typhimurium [24]): 0.6; Activity (Salmonella typhimurium [25]): 19; Activity_index (Salmonella typhimurium [26]): 1.4; Activity_index (Salmonella typhimurium [27]): 0.8; Activity (Mus musculus [28]): inactive; Activity (Salmonella typhimurium [29]): 60; Rm [30]: -0.18; Activity (Mus musculus [31]): inactive; Activity (Mus musculus [32]): inactive; Activity (Mus musculus [33]): inactive; Activity (Salmonella typhimurium [34]): 25
2.054	0.33	-0.18	O=C(/C=C/c1ccccc1)N[C@H]1CCCC[C@@H]1O (racemic)	inactive	0.9	0.5	1	6	Non-toxic	Non-toxic	0.9	Toxic	0.9	21	1	0.6	70	inactive	72	0.8	Activity (Mus musculus [21]): inactive; Activity (Mus musculus [22]): inactive; Activity (Salmonella typhimurium [23]): 7; Activity_index (Salmonella typhimurium [24]): 0.6; Activity (Salmonella typhimurium [25]): 22; Activity_index (Salmonella typhimurium [26]): 1.4; Activity_index (Salmonella typhimurium [27]): 0.9; Activity (Mus musculus [28]): inactive; Activity (Salmonella typhimurium [29]): 73; Rm [30]: -0.09; Activity (Mus musculus [31]): inactive; Activity (Mus musculus [32]): inactive; Activity (Mus musculus [33]): inactive; Activity (Salmonella typhimurium [34]): 18
2.093	0.25	-0.29	CCC(CO)NC(=O)/C=C/c1ccccc1 (racemic)	Active	1	1.1	0.8	13	Non-toxic	Non-toxic	1	Non-toxic	0.8	24	0.9	1.4	64	inactive	64	0.9	Activity (Mus musculus [21]): inactive; Activity (Mus musculus [22]): Active; Activity (Salmonella typhimurium [23]): 13; Activity_index (Salmonella typhimurium [24]): 1.3; Activity (Salmonella typhimurium [25]): 21; Activity_index (Salmonella typhimurium [26]): 0.5; Activity_index (Salmonella typhimurium [27]): 0.9; Activity (Mus musculus [28]): inactive; Activity (Salmonella typhimurium [29]): 72; Rm [30]: -0.19; Activity (Mus musculus [31]): inactive; Activity (Mus musculus [32]): inactive; Activity (Mus musculus [33]): inactive; Activity (Salmonella typhimurium [34]): 19
2.219	0.31	-0.16	CC(C)C(CO)NC(=O)/C=C/c1ccccc1 (racemic)	inactive	0.8	0.5	1	7	Non-toxic	Non-toxic	0.8	Non-toxic	1	19	1	0.6	80	inactive	80	0.8	Activity (Mus musculus [21]): inactive; Activity (Mus musculus [22]): Active; Activity (Salmonella typhimurium [23]): 7; Activity_index (Salmonella typhimurium [24]): 0.7; Activity (Salmonella typhimurium [25]): 20; Activity_index (Salmonella typhimurium [26]): 0.6; Activity_index (Salmonella typhimurium [27]): 1.1; Activity (Mus musculus [28]): inactive; Activity (Salmonella typhimurium [29]): 79; Rm [30]: -0.1; Activity (Mus musculus [31]): inactive; Activity (Mus musculus [32]): inactive; Activity (Mus musculus [33]): Active; Activity (Salmonella typhimurium [34]): 15
